High-throughput results deposited in PubChem by The Scripps Research Institute Molecular Screening Center.
mABHD4 FP: ABHD4 inhibitors, primary screen, biochemical, fluorescence polarization, mouse | (Lyso)-N-acylphosphatidylethanolamine lipase (Mus musculus), Q8VD66 | purified mABHD4, FP-Rh probe fluorescence polarization | inhibition, % at 8.92 µM | 370,000 tested, 0.54% active;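 active = inhibition exceeding the mean over every tested compound plus 3 SD, cut at about 30% in these data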;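 also: 0% = plate median of compound wells and 100% = S159A mutant with DMSO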
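system = mouse ABHD4 enzyme, wild type | medium = HEPES pH 7.0, NaCl, Pluronic buffer | also added = FP-Rh probe | incubation = Enzyme–compound pre-incubation 45 min, then probe 60 min, both 25 °C | technique = fluorescence polarization, excitation 525 nm, emission 598 nm, BODIPY TMR filters | controls = S159A mutant high control, sample median low control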
HTRA1 inh: HTRA1 serine protease inhibitors, primary screen, biochemical, fluorescence polarization, HTS | 340,000 tested, 0.5% active | Q92743 | AID 504803, 2011 | recombinant HTRA1, FP-rhodamine activity-based probe | inhibition, % at 5.96 µM; in the data active = inhibition above about 36%;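 also: 0% = enzyme with DMSO and 100% = wells lacking enzyme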
Tn6 DDE FP: inhibitors of Tn6 peptide binding to fibrin DD(E), primary screen, biochemical, fluorescence polarization, human fibrin, Tn6 probe; Fibrinogen beta chain (Homo sapiens), P02675; Fibrin DD(E) TRITC-Tn6 fluorescence polarization displacement; inhibition, % at 8.3 µM; 370,000 tested, 0.21% active; AID 720509, 2013;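 active = inhibition above a per-campaign cutoff: mean of compounds within control limits plus 3 SD, cut at about 15% in these data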;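 also: 0% = median of all compound wells on the plate and 100% = blocking peptide control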
Target sequence (P02675 whole entry, looked up): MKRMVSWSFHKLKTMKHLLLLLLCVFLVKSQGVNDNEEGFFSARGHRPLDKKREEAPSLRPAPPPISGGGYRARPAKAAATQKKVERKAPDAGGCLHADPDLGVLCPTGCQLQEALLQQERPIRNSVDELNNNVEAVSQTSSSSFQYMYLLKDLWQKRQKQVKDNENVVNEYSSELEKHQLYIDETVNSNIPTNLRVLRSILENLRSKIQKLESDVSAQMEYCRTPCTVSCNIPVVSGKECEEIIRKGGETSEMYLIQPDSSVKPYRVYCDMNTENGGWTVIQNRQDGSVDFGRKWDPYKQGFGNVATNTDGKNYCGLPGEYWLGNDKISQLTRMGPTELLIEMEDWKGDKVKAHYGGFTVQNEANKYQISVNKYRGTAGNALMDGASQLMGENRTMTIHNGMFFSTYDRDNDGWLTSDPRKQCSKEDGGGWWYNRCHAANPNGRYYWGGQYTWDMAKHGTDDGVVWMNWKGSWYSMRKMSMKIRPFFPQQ
Tn7 DDE FP: inhibitors of Tn7 peptide binding to fibrin DD(E), primary screen, biochemical, fluorescence polarization, human fibrin, Tn7 probe; FP displacement of FITC-Tn7 peptide from fibrin DD(E); 0% = median of compound wells per plate; Fibrinogen beta chain (Homo sapiens), P02675; inhibition, % at 8.3 µM; 370,000 tested, 0.13% active;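 active = inhibition above the mean of compounds falling within the control limits plus 3 SD of them, cut at about 14% in these data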;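 also: 0% = plate median of compound wells and 100% = 10 µM Aha-Tn7 peptide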
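Assay system: Human fibrin DD(E) protein | Medium: Tris buffer with calcium and detergent, pH 7.8 | Reagent: 0.1 µM fluorescent Tn7 | Compound dosing: Single point at 8.3 µM | Times: 10 min preincubation, 3 h with tracer, room temperature | Detection: Fluorescence polarization of the labelled Tn7 tracer | Controls: Aha-Tn7 high control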
TCR CD3 inh: inhibitors of human TCR-CD3 interaction, primary screen, biochemical, fluorescence, TAMRA-labeled TCR probe; inhibition, % at 9.4 µM; T-cell receptor (TCR); 360,000 tested, 0.37% active; in the data active = inhibition above about 19%;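 also: recombinant mutant TCR 2C K166C tagged with TAMRA read by polarization; 0% = receptor in buffer alone and 100% = receptor with positive control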
Tn6 DDE ctr: DD(E)-Tn6 binding inhibition, counter-screen | 680 tested, 2% active | Fibrin DD(E), TRITC-Tn6 fluorescence polarization displacement; 0% = median of compound wells, not DMSO | shares compounds with Tn6 DDE FP | inhibition, % at 8.3 µM | AID 720621;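 active = inhibition above the mean of test compounds lying between the control limits plus 3 SD of those, cut at about 14% in these data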;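 also: 0% = median of compound wells and 100% = wells with Aha-Tn7 blocking peptide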
DDE Tn6 confirm: inhibitors of Tn6 peptide binding to fibrin DD(E), confirmation, biochemical, fluorescence polarization, human fibrin, Tn6 probe. shares compounds with Tn6 DDE FP. FP displacement of TRITC-Tn6 peptide from DD(E); 0% = per-plate median of test wells. inhibition, % at 8.3 µM. 680 tested, 10% active. AID 720631, 2013;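 active = inhibition above the mean of compounds lying within the control limits plus 3 SD, cut at about 16% in these data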;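 also: 100% = high control wells holding a competing inhibitor peptide at 10 µM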
ABHD4 confirm: ABHD4 inhibitors, retest, confirmation, biochemical, fluorescence polarization, mouse; shares compounds with mABHD4 FP; purified mABHD4, FP-Rh probe fluorescence polarization; inhibition, % at 8.92 µM; 1,800 tested, 55% active; AID 720658, 2013;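 active = mean inhibition across replicates above the hit cutoff set in the primary screen, cut at about 30% in these data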;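 also: 0% = wild-type ABHD4 with DMSO and 100% = catalytically dead S159A mutant with DMSO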
* hit, by the source's call; nt = not tested or not shown; + = active, no number. Rows were chosen to be rich in hits. Some 1.3% of all compounds tested hit in one or more screens of this group.

SMILES	mABHD4 FP	HTRA1 inh	Tn6 DDE FP	Tn7 DDE FP	TCR CD3 inh	ABHD4 confirm	others
COc1cc(/C=C2\C(=O)NC(=O)N(c3ccccc3)C2=O)c([N+](=O)[O-])cc1OC	23	1	3	1	3	nt
COC(=O)CC1(CC(=O)OC)C(=O)NC(=O)NC1=O	0	2	18*	-1	10	nt	Tn6 DDE ctr=-5;DDE Tn6 confirm=-13
CCC(CO)NC(=O)C1C=C2c3cccc4[nH]cc(c34)CC2N(C)C1 (stereo not given)	19	16	-5	3	7	nt
Cc1ccc2c(c1)[C@@H]1CN(C)CC[C@@H]1N2C(=O)Nc1cccc(C(F)(F)F)c1	1	3	17*	6	3	nt	Tn6 DDE ctr=1;DDE Tn6 confirm=-2
COc1ccc(CC2(CCc3ccncc3)C(=O)NC(=O)NC2=O)cc1	2	9	-3	-1	2	nt
COc1cc(/C=C/c2nc3ccccc3c(=O)n2-c2ccc(O)cc2)ccc1O	39*	0	0	4	3	45*
Cc1ccccc1-n1c(O)c(/C=N/NC(=O)c2ccccc2O)c(=O)[nH]c1=S	7	1	-4	-2	-22	nt
C/C(=N\NC(=O)c1ccccc1O)c1c(O)n(C2CCCCC2)c(=O)[nH]c1=O	37*	17	1	4	15	44*
Cc1ccc(-n2c(=S)[nH]c3ccc(C)cc3c2=O)cc1	46*	-2	0	0	-6	33*
COC(=O)C1=C(c2ccc(OCc3ccccc3)cc2)C[C@@H]2CC[C@H]1N2C(=O)NCc1ccc(C(C)(C)C)cc1	33*	-32	-4	3	-1	50*
COC(=O)C1C(c2ccc(C)cc2)CC2CCC1N2C (stereo not given)	3	nt	0	-1	-4	nt
COc1ccc2c(c1O)-c1c(OC)c(OC)cc3c1[C@H](C2)N(C)CC3	1	1	5	0	6	nt
CN(C)c1ccc(/C=C/C=C2/C(=O)NC(=O)N(c3ccccc3)C2=O)cc1	-178	-17	23*	2	-128	nt	Tn6 DDE ctr=10;DDE Tn6 confirm=40*
CC(C)N(CC(O)c1cccc([N+](=O)[O-])c1)C(C)C (stereo not given)	0	8	-4	-7	0	nt
Cc1cccc(-n2c(O)c(C=NCCN3CCNCC3)c(=O)[nH]c2=S)c1	3	3	16*	-2	-6	nt	Tn6 DDE ctr=-2;DDE Tn6 confirm=-4
CCOC(=O)C(O)(c1ccc(NC(=O)NC2CCCCC2)cc1)C(F)(F)F (stereo not given)	-9	-14	17*	5	4	nt	Tn6 DDE ctr=4;DDE Tn6 confirm=-8
CN1c2ccc([N+](=O)[O-])cc2CC2(C(=O)NC(=O)N(c3ccc(Br)cc3)C2=O)C1c1ccccc1 (stereo not given)	7	-26	-2	-4	6	nt
O=P(Oc1ccccc1)(Oc1ccccc1)C(O)c1ccc(Cl)cc1 (stereo not given)	32*	-8	-4	0	3	16
O=C(N/N=C/c1c(O)n(C2CC2)c(=S)[nH]c1=O)c1ccccc1O	35*	4	0	6	11	25
CCCNC1=C(C)C(=O)C2=C(C1=O)C(COC(N)=O)[C@]1(OC)C3NC3CN21 (stereo not given in full)	22	12	-1	-7	27*	nt
COC(=O)C1=C(c2cccc(OCc3ccccc3)c2)C[C@@H]2CC[C@H]1N2C(=O)NCc1ccc(OC)cc1	-2	-35	-1	6	1	nt
Cc1cc(OCC(=O)N2CCC(C(=O)O)(c3ccccc3)CC2)c2c(C)c(C)c(=O)oc2c1	-10	-4	1	-3	-4	nt
CCN1/C(=C/C=C/C2=[N+](CC)c3ccccc3C2(C)C)C(C)(C)c2ccccc21	+	-288	+	-92	-83	+	Tn6 DDE ctr=-132;DDE Tn6 confirm=93*
O=C1NC(=O)N(c2ccccc2)C(=O)/C1=C/C=C/c1ccco1	2	2	6	-10	-3	nt
C(#CCN1CCOCC1)COCc1ccccc1	-3	-3	0	-1	-1	nt
SMILES	mABHD4 FP	HTRA1 inh	Tn6 DDE FP	Tn7 DDE FP	TCR CD3 inh	ABHD4 confirm	others
CC[C@H](C)/C=C(C)/C=C/C1=CC2=C(Cl)C(=O)[C@@](C)(OC(C)=O)C(=O)C2=CO1	nt	78*	nt	nt	nt	nt
O=c1[nH]c2ccccc2n1C1CCN(C(c2cc3ccccc3o2)c2nnnn2-c2ccc3c(c2)OCCO3)CC1 (stereo not given)	0	nt	-6	15*	3	nt
CNc1ccc2oc(C[C@H]3O[C@@]4(CC[C@H]3C)O[C@H]([C@H](C)C(=O)c3ccc[nH]3)[C@H](C)C[C@H]4C)nc2c1C(=O)O	30*	35	-2	-8	0	19
COc1ccn(C)c(=O)c1C#N	-3	3	-4	4	-1	nt
COc1ccccc1[As](=O)(O)CC(O)COc1ccc(Cl)cc1Cl (stereo not given)	1	nt	0	2	5	nt
CCCC/C(C)=C/[C@@H](NP(=O)(c1ccccc1)c1ccccc1)c1ccccc1	-28	-90	5	14*	-6	nt
O=C1CC=C2C3CC4N(CCC45c4cc(O)c(O)cc4N1C25)CC3=CCBr (stereo not given)	20	11	-9	-3	50*	nt
CCOC(=O)C(O)(c1ccc(NC(=O)c2ccc(Cl)c(Cl)c2)cc1)C(F)(F)F (stereo not given)	-30	-49	0	1	0	nt
COC(=O)C1=C(c2ccc(F)cc2OCc2ccccc2)C[C@@H]2CC[C@H]1N2C(=O)NCCCc1ccccc1	-19	-46	-6	1	2	nt
CC(C)C[C@H]1C(=O)N2CCC[C@H]2[C@]2(O)O[C@](NC(=O)[C@@H]3C=C4c5cccc6[nH]cc(c56)C[C@H]4N(C)C3)(C(C)C)C(=O)N12	nt	42*	nt	nt	nt	nt
Cc1cccc(-c2nc3ccc(C(=O)N4CCC5(CC4)OCCO5)cc3nc2-c2cccc(C)c2)c1	32*	-35	-12	-1	2	48*
O=[N+]([O-])c1cc(O)c(O)c([N+](=O)[O-])c1	74*	35	-4	2	9	50*
